Data taken from ChEMBL document CHEMBL1155526, “Discovery of a potent, orally active 11beta-hydroxysteroid dehydrogenase type 1 inhibitor for clinical study: identification of (S)-2-((1S,2S,4R)-bicyclo[2.2.1]heptan-2-ylamino)-5-isopropyl-5-methylthiazol-4(5H)-one (AMG 221)” (J Med Chem, 2010).
Calls of active or inactive are those of the source. The rule behind the calls is not given here.

Columns and labels:
Rattus norvegicus [1] = assay: Metabolic epimerization in Sprague-Dawley rat assessed as formation of [R]-2-((1S,2S,4R)-bicyclo[2.2.1]heptan-2-ylamino)-5-5iospropylthiazol-4(5H)-one at 10 mg/kg, po up to 24 hrs by LC-MS/MS analysis; format: ADME, organism-based; design: dose 10 mg/kg, route oral; conditions: in vivo
Summary of the method: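 Sprague-Dawley rats (n = 2/group) dosed orally at 10 mg/kg. Plasma taken predose and at intervals up to 24 h. Diastereomers separated by HPLC, quantified by positive-ion ESI MS/MS with single ion monitoring. AUC ratio of epimer to parent calculated.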

Rattus norvegicus [2] = assay: Metabolic epimerization in Sprague-Dawley rat assessed as formation of [R]-2-((1S,2S,4R)-bicyclo[2.2.1]heptan-2-ylamino)-5-5iospropylthiazol-4(5H)-one at 10 mg/kg up to 24 hrs by LC-MS/MS analysis; conditions: in vivo
Cytochrome P450 2C9 = Cytochrome P450 2C9 (Homo sapiens, UniProt P11712); assay: Inhibition of CYP2C9; format: ADME
Chain of Cytochrome P450 2C9 (P11712 whole entry): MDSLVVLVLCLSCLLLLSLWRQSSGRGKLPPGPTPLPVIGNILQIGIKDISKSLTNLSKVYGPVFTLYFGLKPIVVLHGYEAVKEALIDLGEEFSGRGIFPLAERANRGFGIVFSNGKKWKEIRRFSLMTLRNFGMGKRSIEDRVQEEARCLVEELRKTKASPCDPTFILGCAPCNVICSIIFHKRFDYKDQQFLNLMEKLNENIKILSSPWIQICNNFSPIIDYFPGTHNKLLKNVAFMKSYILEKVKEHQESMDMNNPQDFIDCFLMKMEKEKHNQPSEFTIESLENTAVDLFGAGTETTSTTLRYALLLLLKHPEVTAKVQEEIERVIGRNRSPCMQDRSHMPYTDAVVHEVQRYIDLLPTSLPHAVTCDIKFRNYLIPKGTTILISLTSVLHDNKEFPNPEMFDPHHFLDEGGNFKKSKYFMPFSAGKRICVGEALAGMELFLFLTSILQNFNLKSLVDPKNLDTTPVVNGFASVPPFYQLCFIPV

[3] = Volume of distribution at steady state in cynomolgus monkey at 2 mg/kg, iv or 10 mg/kg, po; conditions: in vivo, read-out: Vdss
Mus musculus [4] = assay: Antiobesity activity in po dosed diet-induced obese mouse assessed as decrease in body weight administered via gavage BID for 13 days measured after day 13; format: functional, organism-based
Summary of the method: (§1)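 Male C57BL/6 mice on high-fat diet from 3 weeks of age for 12 weeks (DIO), grouped n = 11-12 by pretreatment glucose and body weight. Oral gavage 25 or 50 mg/kg b.i.d. (half dose morning, half afternoon) or vehicle (0.1% Tween-80, 0.5% CMC in water) for 13-14 days. Fed blood glucose by glucose meter, plasma insulin by radioimmunoassay, body weight at study end.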

Cytochrome P450 3A4 = Cytochrome P450 3A4 (Homo sapiens, UniProt P08684); assay: Inhibition of CYP3A4; format: ADME
Chain of Cytochrome P450 3A4 (P08684 whole entry): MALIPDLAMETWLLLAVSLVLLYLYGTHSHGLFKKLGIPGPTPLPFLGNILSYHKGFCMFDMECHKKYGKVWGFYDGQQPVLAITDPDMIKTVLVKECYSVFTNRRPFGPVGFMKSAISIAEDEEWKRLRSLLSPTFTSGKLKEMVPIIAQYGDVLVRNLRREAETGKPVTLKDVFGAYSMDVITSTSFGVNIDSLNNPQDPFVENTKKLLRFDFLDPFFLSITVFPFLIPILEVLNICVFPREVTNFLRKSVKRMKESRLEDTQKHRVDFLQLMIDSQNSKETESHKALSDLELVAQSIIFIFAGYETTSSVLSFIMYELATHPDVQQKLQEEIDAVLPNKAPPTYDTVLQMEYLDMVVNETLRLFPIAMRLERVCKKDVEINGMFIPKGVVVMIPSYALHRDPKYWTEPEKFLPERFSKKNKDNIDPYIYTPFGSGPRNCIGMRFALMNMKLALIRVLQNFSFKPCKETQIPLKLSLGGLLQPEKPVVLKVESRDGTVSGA

Cytochrome P450 2C19 = Cytochrome P450 2C19 (Homo sapiens, UniProt P33261); assay: Inhibition of CYP2C19; format: ADME
Chain of Cytochrome P450 2C19 (P33261 whole entry): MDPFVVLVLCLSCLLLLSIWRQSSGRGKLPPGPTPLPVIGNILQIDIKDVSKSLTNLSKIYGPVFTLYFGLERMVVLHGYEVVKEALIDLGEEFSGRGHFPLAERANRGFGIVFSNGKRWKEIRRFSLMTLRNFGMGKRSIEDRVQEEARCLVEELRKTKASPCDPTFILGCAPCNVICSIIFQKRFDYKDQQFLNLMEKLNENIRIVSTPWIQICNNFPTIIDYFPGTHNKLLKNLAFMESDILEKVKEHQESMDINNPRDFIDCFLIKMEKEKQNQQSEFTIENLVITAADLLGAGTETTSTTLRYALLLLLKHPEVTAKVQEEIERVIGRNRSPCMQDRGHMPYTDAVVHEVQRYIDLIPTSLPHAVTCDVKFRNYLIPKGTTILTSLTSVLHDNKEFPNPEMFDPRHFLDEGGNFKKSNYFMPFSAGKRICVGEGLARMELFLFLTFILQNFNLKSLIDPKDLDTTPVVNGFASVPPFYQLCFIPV

Mus musculus [5] = assay: Ex vivo inhibition of 11beta-HSD1 in high fat diet-fed C57BL/6 mouse inguinal fat at 50 mg/kg, po measured at 4 hrs by ELISA; format: functional; conditions: C57BL/6, 4 h
[6] = Clearance in CD1 mouse at 5 mg/kg, iv or 30 mg/kg, po; format: ADME, organism-based; conditions: in vivo
Summary of the method: (§2)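 iv: mouse 5, rat 2, dog 3, monkey 2 mg/kg in 10% dimethylacetamide/23% water/67% PEG 400. po: mouse 30, rat 10, monkey 10 mg/kg in 0.1% Tween-80/0.5% CMC in water; dog 10 mg/kg in the iv vehicle. Plasma sampled at various time points for drug levels. Half-life is terminal.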

[7] = Bioavailability in CD1 mouse at 5 mg/kg, iv or 30 mg/kg, po; format: ADME, organism-based; conditions: in vivo; summary of the method: as §2
[8] = Metabolic stability in liver microsomes; format: ADME, Microsome
Mus musculus [9] = assay: Ex vivo inhibition of 11beta-HSD1 in high fat diet-fed C57BL/6 mouse inguinal fat at 15 mg/kg, po measured at 8 hrs by ELISA; format: functional; conditions: C57BL/6, 8 h
Mus musculus [10] = assay: Antidiabetic activity in diet-induced obese mouse assessed as mild improvement of glucose tolerance at 25 to 50 mg/kg, po BID for 13 days measured on day 14 after 12 hrs of fasting by glucose tolerance test
[11] = Clearance in Beagle dog at 3 mg/kg, iv or 10 mg/kg, po; conditions: in vivo
Mus musculus [12] = assay: Ex vivo inhibition of 11beta-HSD1 in high fat diet-fed C57BL/6 mouse inguinal fat at 5 mg/kg, po measured at 4 hrs by ELISA; format: functional; conditions: C57BL/6, 4 h
[13] = Terminal half life in Sprague-Dawley rat at 2 mg/kg, iv or 10 mg/kg, po; conditions: in vivo, read-out: beta t1/2 (converted)
[14] = Bioavailability in Sprague-Dawley rat at 2 mg/kg, iv or 10 mg/kg, po; conditions: in vivo
[15] = Terminal half life in CD1 mouse at 5 mg/kg, iv or 30 mg/kg, po; format: ADME, organism-based; conditions: in vivo, read-out: beta t1/2 (converted); summary of the method: as §2
Mus musculus [16] = assay: Ex vivo inhibition of 11beta-HSD1 in high fat diet-fed C57BL/6 mouse inguinal fat at 15 mg/kg, po measured at 4 hrs by ELISA; format: functional; conditions: C57BL/6, 4 h
[17] = Clearance in cynomolgus monkey at 2 mg/kg, iv or 10 mg/kg, po; conditions: in vivo
[18] = Terminal half life in Beagle dog at 3 mg/kg, iv or 10 mg/kg, po; conditions: in vivo, read-out: beta t1/2 (converted)
Mus musculus [19] = assay: Antidiabetic activity in diet-induced obese mouse assessed as decrease in fed blood glucose level at 25 to 50 mg/kg, po administered via gavage BID for 13 days measured after day 13 by glucose tolerance test; format: functional, organism-based; summary of the method: as §1
[20] = Volume of distribution at steady state in Beagle dog at 3 mg/kg, iv or 10 mg/kg, po; conditions: in vivo, read-out: Vdss
Mus musculus [21] = assay: Antidiabetic activity in diet-induced obese mouse assessed as decrease in plasma insulin level at 25 to 50 mg/kg, po administered via gavage BID for 13 days measured after day 13 by glucose tolerance test; format: functional, organism-based; summary of the method: as §1
Mus musculus [22] = assay: Ex vivo inhibition of 11beta-HSD1 in high fat diet-fed C57BL/6 mouse inguinal fat at 5 mg/kg, po measured at 8 hrs by ELISA; format: functional; conditions: C57BL/6, 8 h
Mus musculus [23] = assay: Ex vivo inhibition of 11beta-HSD1 in high fat diet-fed C57BL/6 mouse inguinal fat at 50 mg/kg, po measured at 8 hrs by ELISA; format: functional; conditions: C57BL/6, 8 h
[24] = Volume of distribution at steady state in CD1 mouse at 5 mg/kg, iv or 30 mg/kg, po; format: ADME, organism-based; conditions: in vivo, read-out: Vdss; summary of the method: as §2
[25] = target: T1, 11-beta-hydroxysteroid dehydrogenase type 2 (Homo sapiens, UniProt P80365); assay: Inhibition of 11beta-HSD2
T1 sequence (P80365 whole entry): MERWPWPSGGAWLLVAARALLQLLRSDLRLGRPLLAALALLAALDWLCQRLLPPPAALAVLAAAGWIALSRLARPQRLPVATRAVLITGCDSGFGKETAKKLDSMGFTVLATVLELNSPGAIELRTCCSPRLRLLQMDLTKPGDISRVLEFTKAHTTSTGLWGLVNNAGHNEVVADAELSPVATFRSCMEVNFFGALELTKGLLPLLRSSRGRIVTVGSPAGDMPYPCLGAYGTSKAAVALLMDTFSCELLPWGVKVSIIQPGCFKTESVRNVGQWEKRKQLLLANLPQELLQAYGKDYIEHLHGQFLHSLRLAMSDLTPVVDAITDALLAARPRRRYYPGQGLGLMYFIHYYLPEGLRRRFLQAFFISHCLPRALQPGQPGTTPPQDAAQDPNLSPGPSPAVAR

Cytochrome P450 1A2 = target: T2, Cytochrome P450 1A2 (Homo sapiens, UniProt P05177); assay: Inhibition of CYP1A2; format: ADME
T2 sequence (P05177 whole entry): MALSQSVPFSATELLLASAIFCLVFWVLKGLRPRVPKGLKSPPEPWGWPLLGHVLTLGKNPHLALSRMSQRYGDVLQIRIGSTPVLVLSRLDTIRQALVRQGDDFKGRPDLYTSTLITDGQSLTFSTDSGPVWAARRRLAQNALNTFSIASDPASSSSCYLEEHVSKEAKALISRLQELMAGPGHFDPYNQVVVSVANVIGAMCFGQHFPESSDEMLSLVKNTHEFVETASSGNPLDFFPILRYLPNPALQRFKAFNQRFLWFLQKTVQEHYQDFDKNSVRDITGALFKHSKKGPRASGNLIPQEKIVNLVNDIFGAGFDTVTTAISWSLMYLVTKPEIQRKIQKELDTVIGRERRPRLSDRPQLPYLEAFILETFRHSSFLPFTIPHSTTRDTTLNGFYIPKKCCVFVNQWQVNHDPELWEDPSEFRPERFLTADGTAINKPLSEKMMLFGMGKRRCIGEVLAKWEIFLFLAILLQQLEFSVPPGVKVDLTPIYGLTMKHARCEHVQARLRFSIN

[26] = Bioavailability in cynomolgus monkey at 2 mg/kg, iv or 10 mg/kg, po; conditions: in vivo
[27] = Clearance in Sprague-Dawley rat at 2 mg/kg, iv or 10 mg/kg, po; conditions: in vivo
Cytochrome P450 2D6 = Cytochrome P450 2D6 (Homo sapiens, UniProt P10635); assay: Inhibition of CYP2D6; format: ADME
Chain of Cytochrome P450 2D6 (P10635 whole entry): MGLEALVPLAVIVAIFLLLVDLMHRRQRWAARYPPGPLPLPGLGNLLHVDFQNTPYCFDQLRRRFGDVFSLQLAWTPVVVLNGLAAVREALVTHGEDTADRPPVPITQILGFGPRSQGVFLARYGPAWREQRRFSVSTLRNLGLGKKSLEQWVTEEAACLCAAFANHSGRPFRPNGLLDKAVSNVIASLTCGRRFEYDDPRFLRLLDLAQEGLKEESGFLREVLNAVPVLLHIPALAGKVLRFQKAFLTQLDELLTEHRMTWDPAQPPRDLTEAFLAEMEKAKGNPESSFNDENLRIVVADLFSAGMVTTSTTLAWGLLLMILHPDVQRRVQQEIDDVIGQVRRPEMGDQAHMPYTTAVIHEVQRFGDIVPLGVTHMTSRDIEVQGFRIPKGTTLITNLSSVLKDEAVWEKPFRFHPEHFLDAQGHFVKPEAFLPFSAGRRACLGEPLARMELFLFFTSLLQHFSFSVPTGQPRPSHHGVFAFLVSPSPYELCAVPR

[28] = Terminal half life in cynomolgus monkey at 2 mg/kg, iv or 10 mg/kg, po; conditions: in vivo, read-out: beta t1/2 (converted)
[29] = Bioavailability in Beagle dog at 3 mg/kg, iv or 10 mg/kg, po; conditions: in vivo
Glucocorticoid receptor = target: T3, Glucocorticoid receptor (Homo sapiens, UniProt P04150); assay: Inhibition of glucocorticoid receptor
T3 sequence (P04150 whole entry): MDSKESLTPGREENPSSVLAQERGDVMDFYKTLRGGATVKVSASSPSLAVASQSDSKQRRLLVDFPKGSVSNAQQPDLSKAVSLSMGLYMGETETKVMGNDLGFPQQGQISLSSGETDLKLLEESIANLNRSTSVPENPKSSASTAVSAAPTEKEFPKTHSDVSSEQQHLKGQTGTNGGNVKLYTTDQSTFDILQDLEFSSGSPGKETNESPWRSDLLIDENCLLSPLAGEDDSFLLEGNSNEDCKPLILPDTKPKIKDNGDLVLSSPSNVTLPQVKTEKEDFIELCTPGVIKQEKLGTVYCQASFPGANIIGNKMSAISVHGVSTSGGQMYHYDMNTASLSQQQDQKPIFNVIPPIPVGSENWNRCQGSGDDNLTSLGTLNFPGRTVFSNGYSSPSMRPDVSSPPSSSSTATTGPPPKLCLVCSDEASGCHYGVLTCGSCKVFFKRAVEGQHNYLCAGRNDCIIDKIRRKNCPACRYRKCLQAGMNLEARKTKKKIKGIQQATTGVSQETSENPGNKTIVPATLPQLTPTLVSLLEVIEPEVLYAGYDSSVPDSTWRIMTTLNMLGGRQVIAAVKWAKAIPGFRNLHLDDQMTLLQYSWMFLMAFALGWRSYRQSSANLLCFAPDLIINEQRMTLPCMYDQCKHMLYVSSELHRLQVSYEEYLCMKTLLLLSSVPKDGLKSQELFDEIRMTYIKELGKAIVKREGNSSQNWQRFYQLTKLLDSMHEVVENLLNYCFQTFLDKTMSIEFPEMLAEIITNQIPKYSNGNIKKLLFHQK

Mus musculus [30] = assay: Antiobesity activity in diet-induced obese mouse assessed as decrease in body weight at 5 mg/kg administered QD via high fat-diet for 13 days measured after day 13; format: functional, organism-based; design: dose 5 mg/kg
Summary of the method: (§3)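 DIO male C57BL/6 mice (12 weeks high-fat diet), n = 11-12 per group. Rosiglitazone given in the high-fat chow at ~5 mg/kg/day for 13 or 14 days. Fed blood glucose by glucose meter and plasma insulin by radioimmunoassay before and at end of treatment. Body weight taken at end of treatment.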

Mus musculus [31] = assay: Antidiabetic activity in diet-induced obese mouse assessed as improvement of glucose tolerance at 5 mg/kg, QD for 13 days measured on day 14 after 12 hrs of fasting by glucose tolerance test
Mus musculus [32] = assay: Antidiabetic activity in diet-induced obese mouse assessed as decrease in plasma insulin level at 5 mg/kg administered QD via high fat-diet for 13 days measured after day 13 by glucose tolerance test; format: functional, organism-based; design: dose 5 mg/kg; summary of the method: as §3
Mus musculus [33] = assay: Antidiabetic activity in diet-induced obese mouse assessed as decrease in fed blood glucose level at 5 mg/kg administered QD via high fat-diet for 13 days measured after day 13 by glucose tolerance test; format: functional, organism-based; design: dose 5 mg/kg; summary of the method: as §3

CC(C)[C@@H]1SC(N[C@H]2C[C@@H]3CC[C@H]2C3)=NC1=O
Activity (Rattus norvegicus [1]): 39%
Activity (Rattus norvegicus [2]): 39%

CC(C)[C@]1(C)SC(N[C@H]2C[C@@H]3CC[C@H]2C3)=NC1=O
IC50 (Cytochrome P450 2C9): > 15 µM
Vd [3]: 0.98 L/kg
inhibition (Mus musculus [4]): Dose-dependent effect
IC50 (Cytochrome P450 3A4): > 15 µM
IC50 (Cytochrome P450 2C19): > 15 µM
inhibition in vivo at 50 mg/kg (Mus musculus [5]): 47%
clearance [6]: 52.7 mL/min/kg
bioavailability [7]: 54%
Km [8]: > 100 µM
inhibition in vivo at 15 mg/kg (Mus musculus [9]): 36%
Activity (Mus musculus [10]): Active
clearance [11]: 15.7 mL/min/kg
inhibition in vivo at 5 mg/kg (Mus musculus [12]): 33%
half-life [13]: 41.5 h
bioavailability [14]: 34%
half-life [15]: 15.6 h
inhibition in vivo at 15 mg/kg (Mus musculus [16]): 55%
clearance [17]: 31.5 mL/min/kg
half-life [18]: 8.1 h
inhibition (Mus musculus [19]): Active
Vd [20]: 1.02 L/kg
inhibition (Mus musculus [21]): Active
inhibition in vivo at 5 mg/kg (Mus musculus [22]): 10%
inhibition in vivo at 50 mg/kg (Mus musculus [23]): 39%
Vd [24]: 1 L/kg
IC50 [25]: > 10 µM
IC50 (Cytochrome P450 1A2): > 15 µM
bioavailability [26]: 7%
clearance [27]: 22.7 mL/min/kg
IC50 (Cytochrome P450 2D6): > 15 µM
half-life [28]: 0.6 h
bioavailability [29]: 50%
IC50 (Glucocorticoid receptor): > 10 µM

CN(CCOc1ccc(CC2SC(=O)NC2=O)cc1)c1ccccn1 (centres undefined)
inhibition (Mus musculus [30]): inactive
Activity (Mus musculus [31]): inactive
inhibition (Mus musculus [32]): Active
inhibition (Mus musculus [33]): Active
